# Sampled rows, rich in hits. Any-hit rate of the full collection: about 0.3%.
# BasE inh: blocks the Acinetobacter baumannii siderophore enzyme BasE; purified BasE, fluorescence polarization binding displacement; actives 0.1% (n = 84,000); inhibition, % (no concentration beside the values); in the data active means inhibition above about 25%, passing the limit was not always enough;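 further: 0% = negative plate control signal and 100% = positive plate control signal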
# LANA-nucl inh: LANA-nucleosome interaction inhibition | FITC-LANA1-23 / chicken nucleosome fluorescence polarization; stronger effect = lower value | z-score (no concentration beside the values) | actives 0.3% (n = 51,000) | AID 720717;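 active means both repeat wells score below -2 in polarization z-score versus plate sample wells, excluding overly bright wells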
#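 test system = FITC-LANA peptide and chicken nucleosomes | amount = 240 nM purified chicken nucleosomes (480 nM peptide binding sites), final | reagent = 50 nM FITC-LANA1-23 probe | medium = TEN-BT buffer, pH 7.5 | doses = single compound addition by pin transfer, 100 nL per well | timing = 10–45 min, room temperature | detection = fluorescence polarization | repeats = duplicate plates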
# * hit, by the source's call; · = no result shown; ! = not confirmed by another sample.
SMILES,BasE inh,LANA-nucl inh
O=c1[nH]c2c(s1)C1c3ccccc3OC3CCCC(S2)C31 (stereo unspecified),8,-9.8*
O=C(CSc1nnc(-c2ccco2)n1-c1ccccc1)NC(=O)c1ccccc1,-2,·
Cc1[nH]c2ccc(C(=O)OCC#N)cc2c1C,-1,·
COc1ccc(C2(NC(=O)c3ccc(Cn4cc(Cl)cn4)o3)CCCCC2)cc1,1,-0.66
CC(C)(C)OC(=O)CSc1nnc(Cc2cccc3ccccc23)n1N,-1,·
CC(=O)Nc1ccc(C2C3=C(Nc4c2c(=O)[nH]c(=O)n4Cc2ccccc2)c2ccccc2C3=O)cc1 (stereo unspecified),47,-2.3
Cc1cc(=O)[nH]c(SCC(=O)c2cccs2)n1,1,·
Cn1c(=O)c2nc3ccc(N=Cc4c(O)n(Cc5ccccc5)c(=O)[nH]c4=O)cc3nc2n(C)c1=O,18,-2.3*
O=C(O)c1ccccc1O,-1,0.21
O=C(/C=C/c1ccccc1)Oc1ccc(-c2nnco2)cc1,-5,·
N=C1/C(=C\c2cn(CCOc3ccccc3Cl)c3ccccc23)C(=O)N=C2SC=NN12,-18,-3.4*
O=C(Sc1ccc(Cl)cc1)c1ccno1,0,0.52
Cc1cc(O)cc(=O)n1C,1,0.066
CCN1C=CC2=C(C#N)C(N)C(C#N)(C#N)C(c3cccs3)C2C1 (stereo unspecified),16,-6.3*
CN1CCN(C(=O)c2ccc3c(c2)S(=O)(=O)c2ccccc2C3=O)CC1,1,·
Cc1ccnc(Cl)c1N,45*,0.036
N#C/C=C/N1CCc2ccccc2C1,1,·
CCOC(=O)c1cc(-c2ccc(N(CC)CC)cc2)no1,5,-4.8*
O=C(O)CCc1ccc(-c2ccc(F)cc2)n1CCC(=O)O,2,-2.1*
Cc1cc(NCCNc2ccccc2)c2ccc3ccccc3c2n1,-13,·
Cc1nn(-c2ccccc2)c(C)c1CS(=O)(=O)c1ccccc1,·,0.38
CC1=C(C(=O)OC(C)C)C(c2ccccc2F)C(C#N)=C(N)O1 (stereo unspecified),-3,-0.17
O=C(CCc1nc2ccccc2c(=O)[nH]1)Nc1ccc2c(c1)CCC2,28*,·
Cn1c(-c2oc3nc(-c4ccccc4)cc(-c4ccco4)c3c2N)n[nH]c1=S,3,-2.3*
O=C1C(c2ccc(I)cc2)=C(O)c2ccccc21,4,·
SMILES,BasE inh,LANA-nucl inh
N#C/C(=C\c1ccc(-c2cccc(Cl)c2)o1)C(N)=O,-4,-0.34
COC(=O)C1=C(N)Oc2cc(C)[nH]c(=O)c2C1c1ccccc1OC (stereo unspecified),43*,-0.77
CCC(=O)N1N=C(c2ccco2)CC1c1cn(-c2ccccc2)nc1-c1ccc(OC)cc1 (stereo unspecified),-4,0.62
CCn1c(O)c(C=Nc2cccc(O)c2)sc1=S,0,-2.4*
O=c1c2ccccc2nc2n1CC(=NCc1ccccc1)N(Cc1ccccc1)C2,1,·
CCN(CC)c1nc(C(=O)Nc2ccc(Br)cc2)cs1,2,·
COc1ccc(CN2CCN(C(=O)c3c(C)nn(Cc4ccccc4)c3C)CC2)cc1F,1,·
Cc1csc(C(C#N)C(=O)CSc2cc(C)c3ccccc3n2)n1 (stereo unspecified),2,·
CS(=O)(=O)N(c1ccc(F)cc1)C1C=CS(=O)(=O)C1 (stereo unspecified),-1,·
Cc1ccc(C)n1-c1cc(Cl)ccc1N1CCCCC1,-1,·
O=C1CN(C(=O)CC2c3ccccc3-c3ccccc32)CC(=O)N1,43*,-0.66
CCCCSC1=C(C#N)C(=O)NC(CO)S1 (stereo unspecified),0,-0.75
O=C1c2ccccc2C(=O)N1Cc1cc(=O)n2ccsc2n1,2,·
O=C(Cc1ccccc1)Nn1cnc2c(cnn2-c2ccccc2)c1=O,-1,-0.8
CCC(C)NC(=O)Cn1ncc2c1-c1ccccc1OC2 (stereo unspecified),-1,-1.7
COc1cccc2c1C(=O)c1c(O)c3c(c(O)c1C2=O)C[C@@](O)(C(=O)CO)C[C@@H]3O[C@H]1C[C@H](N)[C@H](O)[C@H](C)O1,15,-8.5*!
COC(=O)C[n+]1ccc(C)cc1,6,-0.08
O=C(/C=C/c1ccccc1)Nc1ccc(O)cc1,20,·
N#C/C(=C\c1ccc(-c2ccccc2)o1)c1ccccc1,-34,2.3
O=C1Oc2ccccc2C2c3sc(=O)[nH]c3SC(c3ccccc3)C12 (stereo unspecified),0,-0.44
COC(=O)CSc1nnc(C2CCCCC2)o1,1,1.5
O=C(CCc1nc2ccccc2c(=O)[nH]1)Nc1ccc(F)cc1,14,·
COc1cccc(=O)c2c(C)oc(C)c12,12,-4.4*
C/C(=N\NC(=S)NC1CCCCC1)c1ccc(S(=O)(=O)NCc2ccco2)cc1,-1,·
C=CCn1c(Cc2ccc(OC)cc2)nnc1SC(C)C(=O)Nc1ccc2c(c1)OCO2 (stereo unspecified),-1,-0.67
SMILES,BasE inh,LANA-nucl inh
N#CCCn1cc(C(=O)CSc2ccccn2)c2ccccc21,32*,·
CC1(c2ccc(Cl)cc2)NC(=O)CS1 (stereo unspecified),1,-2.4*
O=C(Nc1cccc(-c2nn[nH]n2)c1)c1ccc(Br)o1,3,-2.1*
O=C1c2ccccc2-c2n[nH]c3cccc1c23,9,-2*!
CCCCNC(=O)c1ccc(NC(C)=O)cc1,2,·
COC(=O)c1cc(-c2ccc(C)cc2)no1,1,0.41
Cc1nonc1NC(=O)CSc1ccccn1,57*,0.42
CN(CC(=O)N1CCCCC1)S(=O)(=O)c1ccc2c(c1)CCCC(=O)N2,0,·
O=C(NC(c1ccccc1)c1ccccc1)C1CC1,2,0.1
N#C/C(=C\c1ccco1)C(N)=S,-2,·
C1CCCN(c2nc3nonc3nc2N2CCCCCC2)CC1,0,-0.2
COc1ccc(-c2cc(-c3ccco3)nn2-c2nc(-c3ccc(Cl)cc3)cs2)cc1,-1,·
CCOC(=O)c1ccc(-c2ccc(/C=C(\C#N)C(=O)NCc3cccs3)o2)cc1,-1,0.51
Cc1ccc(C)n1-c1cc(Cl)ccc1C(=O)O,85*,-0.21
COc1cccc(C(=O)NCCc2cc3ccc(OC)cc3[nH]c2=O)c1,-6,0.27
N#C/C(=C\c1ccc(N2CCCC2)o1)c1ccccc1,-36,-5.4*
O=c1[nH]nc2c3c(cccc13)-c1ccccc1-2,-3,1.9
CCOC(=O)N1CCN(C(=O)CC2c3ccccc3Oc3ccccc32)CC1,1,-1
CCN(CC)Cc1c(O)ccc2c1O/C(=C\c1ccccc1Cl)C2=O,1,-3*
O=C(C1CCN(S(=O)(=O)c2ccc3c(c2)OCCO3)CC1)N1CCN(c2nc3ccccc3s2)CC1,-3,2.2
Cc1ccc(CCNC(=O)c2ccc3nc(-c4ccco4)c(-c4ccco4)nc3c2)cc1,0,-0.77
COc1cccc(C(=O)Nc2nc3cc4c(cc3s2)OCO4)c1,1,-1
Cc1csc(C(C#N)C(=O)CSc2nc3ccccc3n2-c2ccccc2)n1 (stereo unspecified),35*,·
Cc1c(CSC(=N)N)c(C)c(CSC(=N)N)c(C)c1CSC(=N)N,-3,-2.9*
O=C(c1ccccc1)N(Cc1nc(-c2ccccc2)no1)C1CCCCC1,2,-1.8
SMILES,BasE inh,LANA-nucl inh
COCCCN1C(=O)CSC1c1cn(-c2ccccc2)nc1-c1cccs1 (stereo unspecified),2,·
C=CCOc1nc(-c2ccccc2)cc(-c2ccc(OC)cc2)n1,-1,-1.4
O=C(Nc1cccc(-c2nn[nH]n2)c1)c1cccc(C(F)(F)F)c1,0,-0.21
CC(C)(S)P(=O)(O)c1ccccc1,3,-0.51
CC(=O)N/N=C/c1cc(C(C)C)cc(/C=N/NC(C)=O)c1O,20,-3.9*
Cc1oc2nc[nH]c(=O)c2c1C(=O)OC(C(=O)N1CCCCC1)c1ccccc1 (stereo unspecified),3,·
Cc1ccc(/C=N/c2sccc2C#N)cc1,·,-6.5*

# Screens from PubChem.
